What was measured:
[1] = 1-Octanol/aqueous buffer partition coefficient, logD of the compound at pH 7.4 by HPLC analysis; assay type: physicochemical
NIH3T3 = experiment: Cytotoxicity against BALB/c mouse 3T3 cells assessed as reduction in cell viability at 6.25 uM incubated for 1 hrs in absence of UV irradiation by Celltiter-Glo assay relative to control; assay type: toxicity, cell-based; conditions: nih3t3, 1 h
Method in brief: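 BALB/c 3T3 cells seeded at 2.5 × 10^3 cells/well and grown 1 day. Compound at 6.25 µM in EBSS with 1 mM HEPES, preincubated 1 h. Plate kept dark (–UV) while the paired plate was irradiated. Medium replaced, cultured 24 h more. Viability read as cellular ATP by CellTiter-Glo, % of 1% DMSO control; n = 3, mean ± SD.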

[2] = Total clearance in mouse at 0.1 mg/kg, iv administered as cassette dose by LC/MS/MS analysis; assay type: ADME, organism-based; conditions: in vivo
Method in brief: (§1)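 Non-fasted mice dosed by cassette, iv 0.1 mg/kg or po 1 mg/kg suspended in 0.5% methylcellulose aqueous solution; plasma obtained from blood by centrifugation, deproteinized with acetonitrile, and compound concentrations measured by LC/MS/MS.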

[3] = AUC in mouse at 1 mg/kg, po administered as cassette dose by LC/MS/MS analysis; assay type: ADME, organism-based; conditions: in vivo; method in brief: as §1
[4] = Oral bioavailability in mouse at 1 mg/kg administered as cassette dose by LC/MS/MS analysis; assay type: ADME, organism-based; conditions: in vivo; method in brief: as §1
[5] = target: T1, Sterol O-acyltransferase 1 (Homo sapiens, UniProt P35610); experiment: Inhibition of N-terminal FLAG-tagged full-length human ACAT1 expressed in recombinant baculovirus infected Sf21 cells using [1-14C]-oleoyl-CoA and cholesterol as substrate incubated for 40 mins by TLC analysis
T1 sequence (P35610 whole entry): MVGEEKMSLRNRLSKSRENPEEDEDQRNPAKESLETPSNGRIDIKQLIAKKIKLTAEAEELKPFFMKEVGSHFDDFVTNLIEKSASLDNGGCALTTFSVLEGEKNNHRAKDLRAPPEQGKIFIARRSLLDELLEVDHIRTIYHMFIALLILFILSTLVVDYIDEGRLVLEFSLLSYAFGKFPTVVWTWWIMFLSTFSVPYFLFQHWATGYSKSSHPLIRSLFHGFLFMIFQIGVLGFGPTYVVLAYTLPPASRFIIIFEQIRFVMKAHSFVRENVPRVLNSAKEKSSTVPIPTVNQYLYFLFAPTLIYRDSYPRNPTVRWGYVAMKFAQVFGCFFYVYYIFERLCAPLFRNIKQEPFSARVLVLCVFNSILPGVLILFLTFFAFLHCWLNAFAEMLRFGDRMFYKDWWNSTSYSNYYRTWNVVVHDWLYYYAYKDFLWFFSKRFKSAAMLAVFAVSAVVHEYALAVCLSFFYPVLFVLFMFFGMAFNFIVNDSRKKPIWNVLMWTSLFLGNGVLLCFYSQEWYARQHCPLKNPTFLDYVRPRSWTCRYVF
Method in brief: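 Sf-21 insect cell membranes from baculovirus infection, prepared in pH 7.4 phosphate/sucrose/KCl buffer. Enzyme at 30 µg/mL reacted with 5 µM [1-14C]-oleoyl-CoA and 100 µM cholesterol for 40 min at 32 °C. Lipids extracted by modified Bligh & Dyer, separated on silica TLC (hexane/ethyl ether/acetic acid), and radioactivity imaged.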

[6] = target: T2, Diacylglycerol O-acyltransferase 2 (Homo sapiens, UniProt Q96PD7); experiment: Inhibition of N-terminal FLAG-tagged full-length human DGAT2 expressed in recombinant baculovirus infected Sf21 cells using [1-14C]-oleoyl-CoA and 1,2-dioleoyl-glycerol as substrate incubated for 40 mins by TLC analysis
T2 sequence (Q96PD7 whole entry): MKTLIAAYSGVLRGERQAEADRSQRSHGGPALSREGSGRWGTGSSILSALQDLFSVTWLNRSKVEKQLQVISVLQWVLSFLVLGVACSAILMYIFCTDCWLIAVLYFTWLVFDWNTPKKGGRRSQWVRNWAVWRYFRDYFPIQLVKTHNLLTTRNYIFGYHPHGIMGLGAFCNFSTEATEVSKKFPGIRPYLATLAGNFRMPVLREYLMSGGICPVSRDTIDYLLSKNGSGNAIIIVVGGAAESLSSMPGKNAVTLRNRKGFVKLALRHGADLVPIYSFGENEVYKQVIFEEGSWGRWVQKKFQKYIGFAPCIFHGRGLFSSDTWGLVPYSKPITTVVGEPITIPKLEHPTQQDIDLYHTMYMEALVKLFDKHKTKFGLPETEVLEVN
Method in brief: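 Membranes from baculovirus-infected Sf-21 cells, each enzyme at 30 µg/mL, incubated with 5 µM [1-14C]-oleoyl-CoA and 40 µM 1,2-dioleoyl-glycerol for 40 min at 32 °C. Lipids extracted by modified Bligh & Dyer, resolved on silica TLC, and radioactivity incorporated into lipids quantified.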

CYP2D6 = CYP2D6 (Homo sapiens, UniProt P10635); experiment: Reversible inhibition of CYP2D6 in human liver microsomes using dextromethorphan as substrate at 10 uM incubated for 10 mins by LC/MS/MS analysis relative to control; assay type: ADME, Microsome; conditions: probe dextromethorphan
Sequence of CYP2D6 (P10635 whole entry, canonical isoform): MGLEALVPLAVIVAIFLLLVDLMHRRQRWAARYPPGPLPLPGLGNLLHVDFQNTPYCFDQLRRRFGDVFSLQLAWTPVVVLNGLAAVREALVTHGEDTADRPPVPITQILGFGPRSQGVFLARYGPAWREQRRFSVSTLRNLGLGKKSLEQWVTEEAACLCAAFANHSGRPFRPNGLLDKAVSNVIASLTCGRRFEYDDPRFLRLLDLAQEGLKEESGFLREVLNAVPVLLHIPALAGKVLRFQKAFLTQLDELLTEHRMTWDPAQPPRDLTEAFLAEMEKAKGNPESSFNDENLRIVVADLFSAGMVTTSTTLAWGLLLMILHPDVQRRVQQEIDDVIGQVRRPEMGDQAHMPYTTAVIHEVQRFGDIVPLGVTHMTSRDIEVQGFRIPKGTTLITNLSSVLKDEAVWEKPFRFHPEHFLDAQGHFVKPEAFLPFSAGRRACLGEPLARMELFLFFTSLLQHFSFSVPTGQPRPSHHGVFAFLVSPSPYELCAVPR
Method in brief: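 Human liver microsomes at 0.1 mg/mL incubated 10 min at 37 °C with isoform-specific substrate and 10 µM test compound. Pairs: 1A2 tacrine/1-hydroxytacrine; 2C8 paclitaxel/6α-hydroxypaclitaxel; 2C9 tolbutamide/4-hydroxytolbutamide; 2D6 dextromethorphan/dextrorphan; 3A4 midazolam/1'-hydroxymidazolam. Stopped with acetonitrile/water; metabolite measured by LC/MS/MS.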

[7] = In vivo inhibition of MGAT2 in olive oil-induced C57BL/6J mouse model of hypertriglyceridemia assessed as reduction in plasma chylomicron triglyceride level at 3 mg/kg, po preadministered with compound for 6 hrs followed by Pluronic F127 addition for 30 mins and further treated with olive oil for 4 hrs by automatic analyzer relative to control; assay type: functional; conditions: time 10.5 hrs
Method in brief: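 Male C57BL/6J mice (20–25 g) fasted overnight and dosed orally at 0.3, 1 or 3 mg/kg. Olive oil (8 mL/kg po) or water given 6 h later, with Pluronic F127 500 mg/kg i.p. 30 min before oil. Tail-vein plasma taken at 0, 2 and 4 h and TG measured by automatic analyzer. CM/TG = oil-group TG minus water-group TG; AUC over 4 h; n = 5, mean ± SD; Williams' test vs vehicle.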

logD [1]: 2.8
clearance [2]: 3.42 mL/min/kg
AUC [3]: 2440 ng·h/mL
bioavailability [4]: 50%
IC50 [5]: > 10 µM
IC50 [6]: > 10 µM
inhibition at 10 min, 10 µM (CYP2D6): < 10%
Compound: Cn1nc(C(F)(F)F)cc1-c1cnc(N2CCc3cc(S(=O)(=O)Nc4c(F)cc(Cl)cc4F)cc(N4CCCC4=O)c32)nc1 [TP-020]
Activity (NIH3T3): 99%
inhibition in vivo at 3 mg/kg [7]: 100%

Source: ChEMBL document CHEMBL5678813, “Optimization of a novel series of N-phenylindoline-5-sulfonamide-based acyl CoA:monoacylglycerol acyltransferase-2 inhibitors: Mitigation of CYP3A4 time-dependent inhibition and phototoxic liabilities” (Bioorg Med Chem, 2015)
